ChEMBL document CHEMBL1921795, “Discovery, synthesis, and structure-activity relationship development of a series of N-4-(2,5-dioxopyrrolidin-1-yl)phenylpicolinamides (VU0400195, ML182): characterization of a novel positive allosteric modulator of the metabotropic glutamate receptor 4 (mGlu(4)) with oral efficacy in an …” (J Med Chem, 2011)

Assays:
[1] = Half life in iv dosed Beagle dog; format: ADME, organism-based, Canis lupus familiaris; conditions: in vivo
Rattus norvegicus [2] = assay: AUC (0 to 24 hrs) in Sprague-Dawley rat at 1 mg/kg, iv by LC/MS analysis; format: ADME, organism-based, Plasma; design: time < 24 hr, dose 1 mg/kg, route intravenous; conditions: in vivo
Outline: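 Male Sprague-Dawley rats (n=2, 250-300 g) with carotid artery and jugular vein catheters, acclimated about one week, fed ad libitum. Dose given through the jugular catheter in 20% DMSO/80% saline at 1 mL/kg. Carotid blood drawn pre-dose and at 2, 7, 15, 30 min and 1, 2, 4, 7, 24 h into chilled EDTA tubes. Plasma measured by LC/MS/MS; parameters from noncompartmental analysis of individual profiles.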

[3] = Half life in rhesus monkey at 1 mg/kg, iv by LC/MS analysis; format: ADME, organism-based, Macaca mulatta; design: dose 1 mg/kg, route intravenous; conditions: in vivo
Outline: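 Rhesus monkeys (8-11 kg) tranquilized with ketamine 10 mg/kg im and Telazol 3 mg/kg im. Compound given iv at 1 mg/kg, blood collected, plasma analysed by LC/MS/MS (MRM, positive ESI).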

Rattus norvegicus [4] = assay: Oral bioavailability in Sprague-Dawley rat at 10 mg/kg by LC/MS analysis; format: ADME, organism-based; conditions: in vivo
Rattus norvegicus [5] = assay: Volume of distribution at steady state in Sprague-Dawley rat at 1 mg/kg, iv by LC/MS analysis; format: ADME, organism-based; design: dose 1 mg/kg, route intravenous; conditions: in vivo
Outline: (§1)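 Male Sprague-Dawley rats (n=2, 250-300 g), carotid and jugular cannulated; 1 mg/kg iv via jugular catheter in 20% DMSO/80% saline. Arterial blood from pre-dose to 24 h, EDTA plasma analysed by LC/MS/MS; noncompartmental analysis of individual profiles.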

Rattus norvegicus [6] = assay: AUC (0 to 24 hrs) in Sprague-Dawley rat at 10 mg/kg, po by LC/MS analysis; format: ADME, organism-based, Plasma; design: time < 24 hr, dose 10 mg/kg, route oral; conditions: in vivo
Rattus norvegicus [7] = assay: Half life in Sprague-Dawley rat at 1 mg/kg, iv by LC/MS analysis; format: ADME, organism-based; design: dose 1 mg/kg, route intravenous; conditions: in vivo; outline: as §1
Rattus norvegicus [8] = assay: Cmax in Sprague-Dawley rat at 10 mg/kg, po by LC/MS analysis; format: ADME, organism-based; design: dose 10 mg/kg, route oral; conditions: in vivo
[9] = Intrinsic clearance in human hepatic microsomes; format: ADME, Microsome; conditions: human liver microsomes
[10] = target: Metabotropic glutamate receptor 6 (Homo sapiens, UniProt O15303); assay: Positive allosteric modulator activity at human mGlu6 receptor at 10 uM by thallium flux assay
Sequence of Metabotropic glutamate receptor 6 (O15303 whole entry): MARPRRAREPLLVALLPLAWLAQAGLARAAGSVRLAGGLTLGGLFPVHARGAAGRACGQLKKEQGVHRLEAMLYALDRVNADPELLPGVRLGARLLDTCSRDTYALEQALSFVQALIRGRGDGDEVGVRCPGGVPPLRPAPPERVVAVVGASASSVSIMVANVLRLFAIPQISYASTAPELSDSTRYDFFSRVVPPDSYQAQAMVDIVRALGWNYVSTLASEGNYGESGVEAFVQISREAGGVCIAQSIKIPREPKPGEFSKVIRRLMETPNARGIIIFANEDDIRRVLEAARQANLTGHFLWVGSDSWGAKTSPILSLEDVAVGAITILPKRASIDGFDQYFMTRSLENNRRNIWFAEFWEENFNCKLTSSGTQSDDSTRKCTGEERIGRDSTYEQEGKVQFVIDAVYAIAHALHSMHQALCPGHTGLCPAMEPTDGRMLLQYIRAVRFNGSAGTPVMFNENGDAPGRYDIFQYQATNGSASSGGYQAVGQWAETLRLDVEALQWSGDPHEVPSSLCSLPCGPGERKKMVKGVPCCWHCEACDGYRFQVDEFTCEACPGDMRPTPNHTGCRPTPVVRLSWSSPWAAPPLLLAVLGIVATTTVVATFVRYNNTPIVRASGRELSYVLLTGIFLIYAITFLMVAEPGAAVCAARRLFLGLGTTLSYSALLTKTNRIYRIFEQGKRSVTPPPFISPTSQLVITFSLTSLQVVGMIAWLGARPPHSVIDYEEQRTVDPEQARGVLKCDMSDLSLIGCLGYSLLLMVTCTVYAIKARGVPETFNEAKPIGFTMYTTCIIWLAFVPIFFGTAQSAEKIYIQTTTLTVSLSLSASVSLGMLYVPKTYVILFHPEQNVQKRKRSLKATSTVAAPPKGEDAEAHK
Outline: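 Cells expressing human mGlu6 with GIRK channels, thallium flux double-addition protocol. 10 µM compound or vehicle was added, then a full glutamate concentration-response 2.5 min later. A left shift >2-fold was scored as potentiator activity. A right shift >2-fold or max depression ≥75% was scored as antagonist activity. Mean ± SEM of three experiments in singlicate.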

Cytochrome P450 2C9 = Cytochrome P450 2C9 (Homo sapiens, UniProt P11712); assay: Inhibition of CYP2C9 in human liver microsomes using diclofenac as substrate
Sequence of Cytochrome P450 2C9 (P11712 whole entry): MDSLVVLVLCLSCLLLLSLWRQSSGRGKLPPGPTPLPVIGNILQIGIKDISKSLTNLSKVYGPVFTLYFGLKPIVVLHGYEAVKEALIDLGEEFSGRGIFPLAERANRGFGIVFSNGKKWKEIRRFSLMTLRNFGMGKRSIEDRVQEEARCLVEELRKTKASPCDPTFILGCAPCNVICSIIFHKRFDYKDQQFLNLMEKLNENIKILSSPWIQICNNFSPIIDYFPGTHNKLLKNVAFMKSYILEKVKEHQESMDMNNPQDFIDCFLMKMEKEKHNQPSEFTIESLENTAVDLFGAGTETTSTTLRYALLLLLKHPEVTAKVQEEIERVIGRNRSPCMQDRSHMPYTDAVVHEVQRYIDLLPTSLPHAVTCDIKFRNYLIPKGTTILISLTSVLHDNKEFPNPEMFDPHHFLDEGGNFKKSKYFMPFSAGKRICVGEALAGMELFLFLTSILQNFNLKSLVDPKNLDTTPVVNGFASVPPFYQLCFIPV

Cytochrome P450 1A2 = target: T1, Cytochrome P450 1A2 (Homo sapiens, UniProt P05177); assay: Inhibition of CYP1A2 in human liver microsomes using phenacetin as substrate
T1 sequence (P05177 whole entry): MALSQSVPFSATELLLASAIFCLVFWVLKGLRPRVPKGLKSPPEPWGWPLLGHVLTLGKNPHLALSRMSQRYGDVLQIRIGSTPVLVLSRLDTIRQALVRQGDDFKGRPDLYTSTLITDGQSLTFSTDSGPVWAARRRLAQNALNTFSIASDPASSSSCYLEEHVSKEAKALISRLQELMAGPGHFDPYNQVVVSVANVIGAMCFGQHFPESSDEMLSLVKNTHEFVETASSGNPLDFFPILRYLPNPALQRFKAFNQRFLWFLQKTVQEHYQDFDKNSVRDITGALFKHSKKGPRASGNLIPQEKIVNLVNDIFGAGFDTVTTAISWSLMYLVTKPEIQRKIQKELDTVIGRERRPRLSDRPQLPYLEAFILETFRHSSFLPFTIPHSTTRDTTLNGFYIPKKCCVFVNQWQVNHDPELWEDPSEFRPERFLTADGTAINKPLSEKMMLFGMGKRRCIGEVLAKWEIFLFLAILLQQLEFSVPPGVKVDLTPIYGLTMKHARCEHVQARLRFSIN

Brain [11] = assay: Fraction unbound in rat brain homogenate by equilibrium dialysis; format: ADME, tissue-based
Cytochrome P450 2D6 = Cytochrome P450 2D6 (Homo sapiens, UniProt P10635); assay: Inhibition of CYP2D6 in human liver microsomes using […] as substrate; format: ADME, Microsome
Sequence of Cytochrome P450 2D6 (P10635 whole entry): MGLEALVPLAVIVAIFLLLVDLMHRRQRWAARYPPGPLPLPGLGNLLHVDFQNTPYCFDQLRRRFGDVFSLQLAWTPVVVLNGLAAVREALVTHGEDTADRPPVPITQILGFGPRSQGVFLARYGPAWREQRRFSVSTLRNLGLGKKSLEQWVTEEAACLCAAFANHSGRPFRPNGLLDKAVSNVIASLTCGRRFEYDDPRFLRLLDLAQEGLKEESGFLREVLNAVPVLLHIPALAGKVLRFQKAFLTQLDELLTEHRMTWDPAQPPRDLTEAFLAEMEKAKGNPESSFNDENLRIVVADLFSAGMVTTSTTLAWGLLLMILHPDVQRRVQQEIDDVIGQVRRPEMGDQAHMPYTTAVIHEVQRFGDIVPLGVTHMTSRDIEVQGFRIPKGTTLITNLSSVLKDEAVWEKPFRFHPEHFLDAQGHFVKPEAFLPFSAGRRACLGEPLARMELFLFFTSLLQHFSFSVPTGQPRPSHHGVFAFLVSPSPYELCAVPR
Outline: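 Pooled human liver microsomes (0.1 mg/mL) with probe cocktail (phenacetin 10 µM, diclofenac 5 µM, dextromethorphan 5 µM, midazolam 2 µM) in 0.1 M phosphate pH 7.4; compound 100 nM–30 µM in duplicate, 15 min preincubation at 37 °C, then 1 mM NADPH for 8 min. LC/MS/MS of metabolite formation; IC50 derived.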

[12] = Intrinsic clearance in rat hepatic microsomes at 1 uM by LC/MS/MS analysis; format: ADME, Microsome; conditions: rat liver microsomes
Cytochrome P450 2C19 = Cytochrome P450 2C19 (Homo sapiens, UniProt P33261); assay: Inhibition of CYP2C19 in human liver microsomes using S-mephenytoin as substrate; format: ADME, Microsome
Sequence of Cytochrome P450 2C19 (P33261 whole entry): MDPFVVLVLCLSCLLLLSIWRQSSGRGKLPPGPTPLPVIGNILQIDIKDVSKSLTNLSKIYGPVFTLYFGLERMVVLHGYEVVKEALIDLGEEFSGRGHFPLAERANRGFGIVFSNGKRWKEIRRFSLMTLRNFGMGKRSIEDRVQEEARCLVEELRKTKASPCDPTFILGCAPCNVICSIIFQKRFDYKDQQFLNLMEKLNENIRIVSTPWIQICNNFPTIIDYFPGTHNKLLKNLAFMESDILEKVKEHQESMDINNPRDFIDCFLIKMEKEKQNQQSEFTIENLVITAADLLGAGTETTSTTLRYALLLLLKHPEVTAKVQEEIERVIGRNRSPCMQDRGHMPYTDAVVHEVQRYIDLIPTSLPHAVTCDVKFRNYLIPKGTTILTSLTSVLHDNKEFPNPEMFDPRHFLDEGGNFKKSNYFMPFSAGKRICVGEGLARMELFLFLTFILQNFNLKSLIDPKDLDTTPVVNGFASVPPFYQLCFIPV

Plasma [13] = assay: Fraction unbound in rat plasma by equilibrium dialysis; format: ADME, cell-free
Outline: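 Rat plasma spiked with compound, equilibrium dialysis against 25 mM phosphate buffer pH 7.4 for 4 h at 37 °C with shaking; both chambers matrix-matched, acetonitrile-extracted and quantified by LC/MS/MS; triplicate.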

Plasma [14] = assay: Fraction unbound in human plasma; format: ADME, cell-free
[15] = AUC (0 to 6 hrs) in Sprague-Dawley rat hepatic portal vein plasma at 10 mg/kg, po; format: ADME, organism-based; design: time < 6 hr, dose 10 mg/kg, route oral
Brain [16] = assay: AUC (0 to 6 hrs) in Sprague-Dawley rat brain at 10 mg/kg, po; format: ADME, organism-based; design: time < 6 hr, dose 10 mg/kg, route oral; conditions: in vivo
[17] = Ratio of AUC in brain to plasma in Sprague-Dawley rat

SMILES: Cl.O=C(Nc1ccc(N2C(=O)CC(c3ccccc3)C2=O)c(Cl)c1)c1ccccn1 (configuration not stated)
- half-life [1]: > 3 h
- AUC (Rattus norvegicus [2]): 3225 ng·h/mL
- half-life [3]: > 3 h
- F (Rattus norvegicus [4]): 8.3%
- Vdss (Rattus norvegicus [5]): 0.58 L/kg
- AUC (Rattus norvegicus [6]): 2685 ng·h/mL
- t1/2 (Rattus norvegicus [7]): 5.48 h
- Cmax (Rattus norvegicus [8]): 553 ng/mL

SMILES: O=C(Nc1ccc(N2C(=O)[C@@H]3[C@H](C2=O)[C@@H]2C=C[C@H]3C2)c(Cl)c1)c1ccccn1 (mixture of isomers)
- CLint scaled [9]: 19.7 mL/min/kg
- EC50 [10]: > 10 µM
- IC50 (Cytochrome P450 2C9): > 30 µM
- IC50 (Cytochrome P450 1A2): > 30 µM
- Fu (Brain [11]): 7.6%
- IC50 (Cytochrome P450 2D6): > 30 µM
- CLint scaled at 1 µM [12]: 53 mL/min/kg
- IC50 (Cytochrome P450 2C19): > 30 µM
- Fu (Plasma [13]): 3.2%
- Fu (Plasma [14]): 4.1%

SMILES: Cl.O=C(Nc1ccc(N2C(=O)[C@@H]3[C@H](C2=O)[C@@H]2C=C[C@H]3C2)c(Cl)c1)c1ccccn1
- AUC (Rattus norvegicus [2]): 454 ng·h/mL
- AUC(0-t) at 6 h [15]: 8.48 nM·h
- AUC (Brain [16]): 800 nM·h
- F (Rattus norvegicus [4]): 97%
- Vdss (Rattus norvegicus [5]): 18 L/kg
- AUC (Rattus norvegicus [6]): 4354 ng·h/mL
- Kp [17]: 0.93
- t1/2 (Rattus norvegicus [7]): 0.673 h
- Cmax (Rattus norvegicus [8]): 238 ng/mL
